From PubChem BioAssay AID688 (PCMD, 2007)
Hit rate of the full screen: of about 27,000 compounds, about 250 (0.93%) were called active.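 Rule for the calls: active = mutant luminescence inhibited past about 50% while wild type luminescence and mutant growth stay under set limits (limit read from the data); inconclusive = mutant versus wild type luminescence inhibition gap past a set limit; inactive = the rest.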 Shown is part of a subset that was picked to be rich in actives.

Assay: GCN4-lacZ reporter reduction in eIF2B-epsilon mutant yeast, primary screen, S. cerevisiae, eIF2B-epsilon R284H, Beta-Glo luminescence (AID 688)
Settings: growth inhibition: measured here: mutant yeast growth, toxicity, concentration not given here; inhibition: stronger effect = higher value, screened at 25 µM (by protocol)
Summary of the method: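 Times: 16 h growth with compound at 30 °C, 90 min Beta-Glo step; Assay system: yeast eIF2B-epsilon R284H mutant carrying GCN4–beta-galactosidase fusion; Measure: % inhibition of reporter signal and growth versus controls; Dosing: one concentration, 25 µM, 0.25% DMSO; Buffer or medium: YPD yeast growth medium; Measured by: Beta-Glo luminescence plus absorbance at 595 nm.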
In the case of `Cc1ccc2c(CSc3nncs3)cc(=O)oc2c1`, the growth inhibition is reported as -14.7% and the inhibition is reported as -21.6% (inactive).
With `O=C(c1ccc2c(c1)OCO2)N1CCN(C(=O)c2ccco2)CC1` the growth inhibition was 16.7% and the inhibition was 35.7% (inactive).
For `O=C(CSc1nnc(-c2cccnc2)n1CCc1ccccc1)NCc1ccccc1`, the inhibition was -28.6% (inactive).
With `O=C(NC1(C(F)(F)F)NC(=O)N(Cc2cccnc2)C1=O)c1ccccc1Cl` (stereo not drawn) the growth inhibition was -9.52% and the inhibition was 12.7% (inactive).
With `CC(=O)NC(C)(C)C1CC=C(C)/C(=N\O)C1` (stereo not drawn) the growth inhibition was -23.8% and the inhibition was -13.5% (inactive).
For `CC(=O)Nc1ccc(NC(=O)CSCc2cnn(-c3ccccc3)c2-n2cccc2)cc1`, the growth inhibition was -16.7% and the inhibition was 13.1% (inactive).
With `Cc1nnc(SCC(=O)N2CCN(c3ccccc3)CC2)n1-c1ccccc1` the growth inhibition was -9.52% and the inhibition was 1.9% (inactive).
In the case of `Cc1ccnc(NC(=O)c2ccc(NC(=O)c3ccco3)cc2)c1`, the growth inhibition is reported as -8.33% and the inhibition is reported as 8.24% (inactive).
In the case of `Cc1nn(C)cc1CNC(=O)Nc1ccc(Cl)cc1`, the growth inhibition is reported as -18.2% and the inhibition is reported as -9.58% (inactive).
For `COc1ccc(C2N=C(N)N=C(N)N2c2ccccc2)cc1OC` (stereo not drawn), the growth inhibition was -25% and the inhibition was -6.05% (inactive).
With `O=c1[nH][nH]c(C(F)(F)F)c1C=NCc1ccccc1Cl` the growth inhibition was 12.5% and the inhibition was 12% (inactive).
With `CN(Cc1nc2ccccc2c(=O)[nH]1)Cc1cc(=O)oc2ccc3ccccc3c12` the growth inhibition was 9.38% and the inhibition was 16.8% (inactive).
With `Cc1ccc(NC(=O)N2CCC(O)(c3cccnc3)CC2)cc1` the growth inhibition was 12.8% and the inhibition was 17.2% (inactive).
With `N=c1c2c3c(sc2ncn1CCCN1CCOCC1)CCCCC3` the growth inhibition was 3.7% and the inhibition was 23% (inactive).
For `CC1=C(C(=O)Nc2ccccc2)C(c2ccco2)C(C#N)=C(SCC(N)=O)N1` (stereo not drawn), the growth inhibition was -15% and the inhibition was 11.1% (inactive).
In the case of `CCCCCCNCCn1cnc2c(N)ncnc21`, the inhibition is reported as 37.2% (inactive).
With `Cc1nc2c(c(=O)n1Cc1ccco1)c1nc3ccccc3nc1n2Cc1ccccc1` the inhibition was 16.6% (inactive).
In the case of `O=c1/c(=C/c2ccc(CNS(=O)(=O)c3ccccc3)o2)sc2n1CCN=2`, the growth inhibition is reported as -8.62% and the inhibition is reported as 62.4% (active).
For `O=C(CCCn1c(=O)oc2ccccc21)Nc1cccnc1`, the growth inhibition was -21.7% and the inhibition was 22.3% (inactive).
For `CS(=O)(=O)c1ccc2nc(NC(=O)C3C4C=CC(C4)C3C(=O)O)sc2c1` (stereo not drawn), the growth inhibition was -6.9% and the inhibition was 55.1% (active).
In the case of `O=C(CSc1nnc(-c2cnccn2)n1Cc1ccco1)c1ccc(Cl)c(Cl)c1`, the growth inhibition is reported as -22.6% and the inhibition is reported as 4.49% (inactive).
In the case of `O=c1c2ccccc2oc2nc3n(c(=O)c12)CCCS3`, the growth inhibition is reported as 4% and the inhibition is reported as 24.9% (inactive).
In the case of `OCCN1CCOCCOCCN(CCO)CCN(CCO)CC1`, the growth inhibition is reported as -9.52% and the inhibition is reported as 13.5% (inactive).
For `Cc1c(C(=O)CN2CCOCC2)[nH]c2ccccc12`, the growth inhibition was 18.5% and the inhibition was 16.8% (inactive).
In the case of `CCC(C)NC(=O)CCCc1ccccc1` (stereo not drawn), the growth inhibition is reported as -2.38% and the inhibition is reported as 7.79% (inactive).
In the case of `CCC(=O)N(Cc1cc2cc(OC)ccc2[nH]c1=O)c1ccccc1C`, the growth inhibition is reported as 3.45% and the inhibition is reported as 5.99% (inactive).
With `O=C(c1cc2sccc2n1Cc1ccc(F)cc1)N1CCc2ccccc21` the growth inhibition was 13.5% and the inhibition was 26.8% (inactive).
For `COc1ccc(NC(=O)Nc2ccc3nc(C)c(C)nc3c2)cc1`, the growth inhibition was -13.5% and the inhibition was -3.08% (inactive).
For `CCCC(=O)N(CCc1ccccc1)Cc1nc2ccccc2c(=O)[nH]1`, the growth inhibition was 19% and the inhibition was -3.55% (inactive).
For `Cc1[nH][nH]c(=O)c1N=Nc1ccccc1`, the growth inhibition was 8.33% and the inhibition was 28.6% (inactive).
With `CC1(C)CC(=O)C=C(NCCCNC2CCCCC2)C1` the growth inhibition was 8.06% and the inhibition was 53.4% (active).
For `CC1(C)CC(=O)C=C(NCCN2CCNCC2)C1`, the growth inhibition was 9.46% and the inhibition was 32.9% (inactive).
For `COc1ccc(CN(CC(=O)NC2CCCC2)C(=O)CCC(=O)Nc2cc(C)on2)cc1`, the growth inhibition was -15.6% and the inhibition was -35.1% (inactive).
With `CCNc1nc(N)nc(Oc2ccc(OCC)nn2)n1` the growth inhibition was -12.5% and the inhibition was 31.6% (inactive).
With `Cc1cc2nnc(SCC(=O)N3CCN(c4ccccc4)CC3)n2c(N)n1` the growth inhibition was -13.6% and the inhibition was 24.8% (inactive).
For `Cc1ccc(S(=O)(=O)c2c(COC(=O)c3cccc(Cl)c3)c(-c3ccccc3)nn2C)cc1`, the growth inhibition was 12.1% and the inhibition was 35.8% (inactive).
In the case of `CCCc1nc2c3cnn(-c4cccc(Cl)c4)c3ncn2n1`, the inhibition is reported as 17.9% (inactive).
In the case of `CCOC(=O)c1c(N)sc(C(C)=O)c1C`, the growth inhibition is reported as 19.1% and the inhibition is reported as 2.16% (inactive).
For `O=C1CCCc2nn(-c3ccccc3)nc21`, the growth inhibition was 7.14% and the inhibition was 6.25% (inactive).
In the case of `CCOc1ccc(NC(=O)CN2CCN(CC(=O)Nc3ccc(OC)cc3)CC2)cc1`, the growth inhibition is reported as 9.09% and the inhibition is reported as -13.6% (inactive).
In the case of `C/C=C/C(=O)Nc1nnc(C(C)C)s1`, the inhibition is reported as 1.35% (inactive).
With `CC(=O)NC1=NN(C(C)=O)C(C)(c2ccc(Cl)s2)S1` (stereo not drawn) the growth inhibition was 6.67% and the inhibition was 44.3% (inactive).
For `C[C@H](NC(=O)OC(C)(C)C)c1nnc(SCC(N)=O)o1`, the growth inhibition was 7.41% and the inhibition was 12.5% (inactive).
In the case of `COC(=O)C1=C(C)NC(=O)NC1/C=C/c1ccccc1` (stereo not drawn), the growth inhibition is reported as -4.55% and the inhibition is reported as 22.3% (inactive).
With `CCCCOC(=O)Cn1c(=N)n(CCN(CC)CC)c2ccccc21` the growth inhibition was 19.4% and the inhibition was 17.1% (inactive).
In the case of `O=C(NCC(=O)N(Cc1cccs1)C(C(=O)NC1CCCCC1)c1ccco1)c1cccs1` (stereo not drawn), the growth inhibition is reported as -12.9% and the inhibition is reported as 9.07% (inactive).
With `CC(C)n1c(-c2cccs2)nc2ccccc21` the growth inhibition was 14.7% and the inhibition was 15% (inactive).
For `CCCCCCSc1nsc(N)n1`, the growth inhibition was 5.56% and the inhibition was 30.6% (inactive).
In the case of `CCCNC(=O)N1CCN(C(=O)NCCC)CC1`, the growth inhibition is reported as 5.13% and the inhibition is reported as 3.89% (inactive).
With `O=C(NCc1ccccn1)c1cc(-c2ccccc2Cl)on1` the growth inhibition was 9.09% and the inhibition was 8.32% (inactive).
For `COc1ccc(OC)c(NC(=O)CN2CCN(C(=O)c3ccco3)CC2)c1`, the growth inhibition was 18.5% and the inhibition was 17.4% (inactive).
In the case of `CCOCCn1c(C(C)C)nc2ccccc21`, the inhibition is reported as -14.4% (inactive).
For `O=C(CSc1nnnn1-c1ccccc1)NCc1ccco1`, the inhibition was -70.2% (inactive).
With `CCOC(=O)CN1C(=O)C(=O)c2cc(C)ccc21` the growth inhibition was -4.55% and the inhibition was 21.8% (inactive).
In the case of `Cc1cc(C)n(-c2cc(Oc3ccccc3)ncn2)n1`, the growth inhibition is reported as -5.56% and the inhibition is reported as 0% (inactive).
For `Cn1c2c(c(=O)n(C)c1=O)C(c1cccc([N+](=O)[O-])c1)Nc1ccccc1O2` (stereo not drawn), the growth inhibition was -14.3% and the inhibition was 20.4% (inactive).
With `O=C1c2ccccc2C(=O)N1CCCc1nc(-c2ccccc2)no1` the growth inhibition was -5.56% and the inhibition was -17.2% (inactive).
For `CC(C)(C)NC(=O)c1cc(NC(=O)c2ccco2)cc(NC(=O)c2ccco2)c1`, the inhibition was 11.3% (inactive).
In the case of `CC(=O)Nc1ccc(S(=O)(=O)N2CCN(C3CCCCCCC3)CC2)cc1`, the growth inhibition is reported as 9.09% and the inhibition is reported as -9.55% (inactive).
For `COc1ccc(OC)c(-n2nnnc2SCC(=O)Nc2cc(C)ccc2OC)c1`, the growth inhibition was -24.1% and the inhibition was 30.4% (inactive).
With `C[C@H](NC(=O)OC(C)(C)C)c1nnc(SCC(=O)Nc2ccc(Br)cc2)o1` the growth inhibition was -11.1% and the inhibition was 14.5% (inactive).
In the case of `COCc1nnc(NC(=O)CS(=O)(=O)Cc2ccccc2)s1`, the growth inhibition is reported as -13.8% and the inhibition is reported as 8.87% (inactive).
With `COc1ccc(-n2c(SCC(=O)Nc3ccc4c(c3)OCO4)nnc2C(C)N2CCCCC2)cc1` (stereo not drawn) the growth inhibition was -17.2% and the inhibition was 32% (inactive).
For `CCSC1(SCC)N=C(N)C2(C#N)C(c3ccccc3)NC(C)=CC12C#N` (stereo not drawn), the growth inhibition was -8.11% and the inhibition was -35% (inactive).
With `CCOC(=O)CSc1nnc(CNC(=O)Cc2ccccc2)n1-c1ccccc1OC` the growth inhibition was -1.72% and the inhibition was 36.1% (inactive).
For `C=CCSC1=C(C#N)C(c2cc(Br)c(O)c(OC)c2)CC(=O)N1` (stereo not drawn), the growth inhibition was -19.1% and the inhibition was 17.8% (inactive).
In the case of `COc1ccccc1NC(=O)CC(NCCN(C)C)C(=O)O` (stereo not drawn), the growth inhibition is reported as 18.9% and the inhibition is reported as 15.2% (inactive).
In the case of `CCOC(=O)c1ccccc1NS(=O)(=O)c1ccc(OC)cc1`, the growth inhibition is reported as 10.5% and the inhibition is reported as -13% (inactive).
In the case of `O=C(Nc1ccc(Br)cc1)c1cccc(NC(=O)C2C3CC4OC(=O)C2C4C3)c1` (stereo not drawn), the growth inhibition is reported as 3.13% and the inhibition is reported as 27.9% (inactive).
For `O=C(O)CCSc1nnc(-c2ccccc2)n1-c1ccccc1`, the growth inhibition was -9.09% and the inhibition was 19.8% (inactive).
With `COc1ccc(-c2nnc(SCC(=O)c3ccc4c(c3)OCCO4)o2)cc1` the growth inhibition was -27.1% and the inhibition was 9.99% (inactive).
For `c1csc(-c2nc(-c3ccncc3)no2)c1`, the growth inhibition was 6.45% and the inhibition was 2.34% (inactive).
For `Cc1noc(NS(=O)(=O)c2ccc(NC(=O)C34CCC(CC3)C4)cc2)c1C`, the growth inhibition was 2.7% and the inhibition was -23.3% (inactive).
For `COC(=O)c1cccc(N(C(=O)c2ccco2)C(C(=O)NC2CCCC2)c2ccco2)c1` (stereo not drawn), the inhibition was -17.9% (inactive).
For `Cc1ccc(C(=O)N/N=C/c2sc(=O)n(Cc3cccc(C(=O)O)c3)c2Cl)cc1`, the growth inhibition was -9.52% and the inhibition was 18.2% (inactive).
With `CN(C(=O)COc1ccccc1)c1nnc(-c2ccncc2)s1` the inhibition was 10.2% (inactive).
In the case of `CC(CO)N1CCS(=O)(=O)CC1` (stereo not drawn), the growth inhibition is reported as 15% and the inhibition is reported as 18.1% (inactive).
With `CC(C)C(NC(=O)c1ccc(Cl)cc1)C(=O)O` (stereo not drawn) the growth inhibition was 16.2% and the inhibition was 27.4% (inactive).
For `Cc1cccc(NC(=O)C2CC(=O)OC23CCCC3)c1` (stereo not drawn), the growth inhibition was 11.5% and the inhibition was -11.9% (inactive).
In the case of `Cc1cc(Oc2ccccc2)nc(N2CCOCC2)n1`, the growth inhibition is reported as 5.41% and the inhibition is reported as 12.4% (inactive).
With `CCOCN(C(=O)Cn1c(C(C)O)nc2ccccc21)c1c(C)cccc1CC` (stereo not drawn) the growth inhibition was -7.69% and the inhibition was 20.1% (inactive).
With `COc1ccc(C(C#N)N2N=C(C)CC2(C)C)cc1` (stereo not drawn) the growth inhibition was 4.76% and the inhibition was -5.47% (inactive).
For `CC(C)(C)NC(=O)Cn1c(SCC(=O)Nc2nccs2)nc2ccccc21`, the growth inhibition was -29.4% and the inhibition was 0.21% (inactive).
With `COc1ccccc1-n1nnnc1S(=O)(=O)Cc1ccc(Cl)cc1` the growth inhibition was -20.6% and the inhibition was 24.8% (inactive).
For `CCC(C(=O)NCc1ccc(OC)cc1)n1nc(C)n2c(cc3occc32)c1=O` (stereo not drawn), the growth inhibition was -9.52% and the inhibition was 47% (inactive).
With `CC(=O)OCc1cc2cc(C)ccc2[nH]c1=O` the growth inhibition was -2.5% and the inhibition was -23.7% (inactive).
With `Oc1ccc2ccc3cccc[n+]3c2c1` the growth inhibition was -4.35% and the inhibition was 53.1% (active).
In the case of `COCc1[nH][nH]c(=O)c1C=Nc1ccc(F)cc1F`, the growth inhibition is reported as 18.9% and the inhibition is reported as 24.1% (inactive).
For `Cc1ccc(C2=CSC3=NS(=O)(=O)CCN23)cc1C`, the growth inhibition was -2.38% and the inhibition was 1.24% (inactive).
